Results from the EternaBench riboswitch data.

Test system: MS2 coat protein
Test: apparent Kd, MS2 coat protein; higher = weaker binding; RNA-MaP array
Summary of the method: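 On an Illumina sequencing chip, sequenced DNA templates served for transcription of the designed RNAs, which were then bound at room temperature by fluorescently labeled MS2 coat protein at 1.5 nM to 3 μM, with or without input ligand. Apparent Kd is the median of the fits to each cluster's binding curve. Only designs measured on at least 10 clusters were kept.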

[1] = designed as: ON switch for flavin mononucleotide, no ligand
[2] = ligand present: flavin mononucleotide, designed as: ON switch for flavin mononucleotide
[3] = designed as: OFF switch for flavin mononucleotide, no ligand
[4] = ligand present: flavin mononucleotide, designed as: OFF switch for flavin mononucleotide
[5] = designed as: ON switch for tryptophan, no ligand
[6] = ligand present: tryptophan, designed as: ON switch for tryptophan

| Sequence | apparent Kd [3] [nM] | apparent Kd [4] [nM] | also measured |
| --- | --- | --- | --- |
| CGCGGACCACCUGAUACCAGCGCAGUCAUGCAUGAACCCAACAUGAGGAUCACCCAUGUACGCCCUUGGCAGCAGGGAAAAGUCG | – | – | apparent Kd (designed as: OFF switch for theophylline, no ligand): 161 nM; apparent Kd (ligand present: theophylline, designed as: OFF switch for theophylline): 267 nM |
| AUUAAGUCGACAGGAUAUCCGUACUUUGAGUAAGGAGAAGGGUCUACAAAGGUACAUGAGGAUCACCCAUGUGACUUGGCCGUC | – | – | apparent Kd [1]: 10.1 nM; apparent Kd [2]: 7.7 nM |
| GAUAUACAUGAGGAUCACCCAUGUCCAAAUUAAGUUUUAGUAUAGGAUAUUGACCGCUAGGAUGUCAAGAAGGAUACCCGAGGU | – | – | apparent Kd [1]: 14.8 nM; apparent Kd [2]: 7.52 nM |
| UCCCGAAAGAAGAAGGGUACACCGAGCUGGUAACACAGCAAAACAUGAGGAUCACCCAUGUCUGAACAGGAUAUUCCGCGAGUA | – | – | apparent Kd [1]: 31.9 nM; apparent Kd [2]: 25.5 nM |
| CGAUACCAUGGUCAGGAUAUGAAACAGCUGACAUGAGGAUCACCCAUGUGAUAGGCAGGUGGACUUCAGAAGGGACACAUACACCA | – | – | apparent Kd [1]: 184 nM; apparent Kd [2]: 50.2 nM |
| UAUGUACAUGAGGAUCACCCAUGUCAGGAUAUCUUCGAUUAGACCAUUAGCGCCGCGGAGAGAAGGGACGUAGA | 16 | 15.1 | – |
| CCUGUGAUCCACAUGAGGAUCACCCAUGUAUAAGUGAUUGACAGAAGGAGAGCAUGCUUGUGAUUCUAGGAUAUGUUUCUCAUA | 25.2 | 25.9 | – |
| UAAAGCUGAAAGAAGGCUCCAUCGCUAGUACUGAGAGGAUAUUUCGUUGUUGACAUGAGGAUCACCCAUGUGGUUCGCCGGGCC | – | – | apparent Kd [1]: 49.4 nM; apparent Kd [2]: 26.8 nM |
| CGUUACAUAGAGAAGGUUCAUAAGAUCAAAUAACAUGAGGAUCACCCAUGUAUGUAAGCAUGAGGAAAGGAUAUCUACCGCCAG | – | – | apparent Kd [1]: 144 nM; apparent Kd [2]: 70.1 nM |
| UGCGUCGUUUAGAAGGGAGUGGCCCAACAUGAGGAUCACCCAUGUGACGCUCAGAAUGUAUUUGCUCAGGAUAUAAAUGUCUUU | 162 | 123 | – |
| GAACACCAGAAGAAGGGAGACAUGAGGAUCACCCAUGUUUAAAUACGAAAUAAGGUAAAAGCAACACAGGAUAUUCGGCUCUAC | – | – | apparent Kd [1]: 22.6 nM; apparent Kd [2]: 18 nM |
| CUUGUGGCACAGGAUAUUCCGACGUAAUCAAAUGAAGAAGGGUGCACAUGAGGAUCACCCAUGUGUGAACACAA | 12.3 | 26.8 | – |
| UCGCAUUCAGGAUAUACUUAAAGGUGAACUGAUCAUAGCAAACAUGAGGAUCACCCAUGUAGAAGGGAAAUAUC | 99.2 | 72.7 | – |
| GAUAGAUAUGUAAGGAUAUGUGACGCGCUUGAGAAACAGAAGGAACAUGAGGAUCACCCAUGUAGAUGUUGUGA | 11.2 | 9.94 | – |
| GGAAUGUCAGGAUAUCUAAUUACCCAGAAAGAUAUGGAACCAGAGAAGGGACAUGAGGAUCACCCAUGUAUAAC | 10.2 | 12.4 | – |
| ACAAACUCAGGAUAUAACGGUGGACACAUGAGGAUCACCCAUGUAAUCCGUGUGACUUAUUUAGAAGGGAGGCGAU | 8.35 | 8.34 | – |
| CGGCGACAUGAGGAUCACCCAUGUUAGGAUAUUCAGUUAACUGUGUUUGAUCGUUUGAGAAGAAGGAACGUGAG | 10.7 | 10.2 | – |
| UAAGAAGAUGAGAAGGGCCAAGUAUGAGCCGGGCGAUACAUGAGGAUCACCCAUGUUUCCUAACGGCAGGAUAUCACUUCCUAU | 5.86 | 18.8 | – |
| UGACUCUCUGUCAGGAUAUAACAAGCUACAGUUUAUUAGAAGGGACAUGAGGAUCACCCAUGUUGAACACCCGA | 7.94 | 7.98 | – |
| CCAUUGCAUGGAGGAUAUGAGCAGUAAGUACUCUCAGAAGGCCACGGAGUAAACAAACCAUCUUACAUGAGGAUCACCCAUGUA | – | – | apparent Kd [1]: 13 nM; apparent Kd [2]: 7.69 nM |
| ACAGCAAACGUAGGAUAUGGGAGAACAUGAGGAUCACCCAUGUGGAAGUACGAGUUCGCUACAUACCAGAAGGACGAAAUCUAC | – | – | apparent Kd [1]: 156 nM; apparent Kd [2]: 35.8 nM |
| UCCUCGUUUACAUGAGGAUCACCCAUGUGCUCGUCUAAACAUUAGGAUAUCGACCCUCUGCGCAUCGAGAAGGAAUACGGCGAG | 192 | 204 | – |
| AUACAAUCAGGAUAUACUAGGCGAUAACAGAUUAUGACGUCACAUGAGGAUCACCCAUGUAGAAGGGAUCAGGA | 39.2 | 53.1 | – |
| ACGGUUCGAGGAUAUGUCGGUAGUUACAUGAGGAUCACCCAUGUUGUGACAUCGUGGUGGACAGAAGGCGACAUCC | 201 | 119 | – |

| Sequence | apparent Kd [3] [nM] | apparent Kd [4] [nM] | also measured |
| --- | --- | --- | --- |
| CUUAUACAUGAGGAUCACCCAUGUGGUGAUACCAGCCACGAUCAAGGCCCUUGGCAGCACAAAGGGAAUAAUAUGAUUACAAAAC | – | – | apparent Kd (designed as: ON switch for theophylline, no ligand): 227 nM; apparent Kd (ligand present: theophylline, designed as: ON switch for theophylline): 212 nM |
| CUCUUAGGACAGGAUAUGGAACGCAUGUGUGCUCCAGAAGGGUCUACAUGAGGAUCACCCAUGUUCGGGACGGU | 530 | 469 | – |
| UAACGCCCCUUAGGAUAUCCACGUAACCCCUCCCCCGUAAGUAGAAACAUGAGGAUCACCCAUGUGGAGAAGGAAGUGACCCGC | 20.8 | 18.9 | – |
| CUCGGCGCCCAAGGAUAUAGUGGAGGUAAGAAACUAGAAGGUGGUGUGCUAACAUGUUGUCCUUUACAUGAGGAUCACCCAUGU | 38.6 | 32.9 | – |
| AGAGCACAUGAGGAUCACCCAUGUUAGGAUAUAAGUCUGGAUCUACCUGAGCCCGAUCUUAGAAGGAACGGUGU | 11 | 11.6 | – |
| UUAAUUCAGUGCCACAUGAGGAUCACCCAUGUCCAUACUCAAAAGGAUAUAUGCGGUUUCUAAGUAUAGAAGGUUUGUACACGA | – | – | apparent Kd [1]: 130 nM; apparent Kd [2]: 89 nM |
| UACGGUGCAGGAUAUCGAAUUUCAAACAUGAGGAUCACCCAUGUCUAAUAUGGCGACUAACGAGAAGGGCAGGAAG | 16.2 | 16 | – |
| UAAUAGAAAGGAUAUACAUAGGUUGGCUAAUGACGUUCCGAACAUGAGGAUCACCCAUGUAGAAGGUUCUGCGU | 12.4 | 29.5 | – |
| AAUGUGUAAGGAUAUACCGUUCAGUCUCUCCACAAUCGAUGGUAGAAGGUACAUGAGGAUCACCCAUGUGAGGA | 14.9 | 15.2 | – |
| AAAAUUGAAGGAUAUACAUGAGGAUCACCCAUGUGCAACAUAUUUGAAUGGCCUCACGGUAGAAGGUCAAAACG | 6.83 | 7.52 | – |
| UUAUUCCCGGAGGAUAUCGACGUAUUUGGCGCCCGAGAAGGCCGGACAUGAGGAUCACCCAUGUCCCGUGCUCU | 5.66 | 5.82 | – |
| CCUCACUUGAAGAAGGACAGCUUCGGUCACAUCGGAACAUGAGGAUCACCCAUGUGACGCGUGGUGUAGGAUAUUCGUAAGGCA | 57.6 | 147 | – |
| UCUAACCUAGGAUAUACAUGCCUUGCGUAGCACAUCCGUUUACAUGAGGAUCACCCAUGUAGAAGGAGGGACGG | 6.55 | 8.51 | – |
| UAGGACAUGAGGAUCACCCAUGUUGUACGGCGAGGACCGGUACGGCCGCCACUCGAGGCGUAAGUAGUAAAGAAUCUGAUUCAAU | – | – | apparent Kd [5]: 21.4 nM; apparent Kd [6]: 24.1 nM |
| CGGUAGUUUUAGAAGGAGCAACCAAGUUUACAUGAGGAUCACCCAUGUGUGAGGAUAUGUUAAGGCUAGGAUAUAAUAGAACCU | 25.4 | 23.4 | – |
| UCAUGCUGAGGAUAUACAUGAGGAUCACCCAUGUACAGAAUAAGGGAGUGCCAUCAAAGUAGAAGGCAGGACGU | 14.4 | 14.6 | – |
| GUUCAACGGUGAGGAUAUUGCAGUACGUACGCACAAGAAGGCACUCCAUAGCACAGGGUGCACAUGAGGAUCACCCAUGUGGUC | 494 | 224 | – |
| GGGAUCGGAGGAUAUCGGUGGUUUAACAUGAGGAUCACCCAUGUGAAUAAACAAGUGGAGCGAGAAGGCCGGCGCU | 14.7 | 9.97 | – |
| ACAGAAAAUAGAGGAUAUACAAGAACAUGAGGAUCACCCAUGUAAUAACAAUAUGAUCGGUUCAAGAAGAAGGCUAAACAAAAU | 14.2 | 12.8 | – |
| AUGCCACCAUACCGCAGUAAUACAUGAGGAUCACCCAUGUAGGAGGAUAUACUUUUGGUAAUGAUGUAGAAGGCCUAGUGGUAC | – | – | apparent Kd [1]: 5.91 nM; apparent Kd [2]: 6.09 nM |
| CGCAGACUGUUAGGAUAUGAUACUAACAUGAGGAUCACCCAUGUUUACUCAGUGGAUAAGCAGAGUCAGAAGGAACAUUACGCA | – | – | apparent Kd [1]: 12.2 nM; apparent Kd [2]: 9.29 nM |
| AUAUUGUUUAUAGGAUAUUACACUAAGGUGACAUGAGGAUCACCCAUGUCCUCAACCACACGACUUAAGAAGGAUAAACGUUGG | 46.5 | 54.9 | – |
| GGGCACAUGAGGAUCACCCAUGUCCAACGGCGAGGACCGGUACGGCCGCCACUCGGUAUAAGCUUCGAAAAGGAGGAUCCUGCAG | – | – | apparent Kd [5]: 38.4 nM; apparent Kd [6]: 30.9 nM |
| CUAUACGUAACAUGAGGAUCACCCAUGUUCAGGUGACCAGGAAGAAGGGCUAGCAGAGUAGUUCAGCAGGAUAUUCGAUUAGAC | 38.6 | 28.9 | – |
